One experiment has as its target T1, Adenosine receptor A3 (Homo sapiens, UniProt P0DMS8).
T1 sequence (P0DMS8 whole entry): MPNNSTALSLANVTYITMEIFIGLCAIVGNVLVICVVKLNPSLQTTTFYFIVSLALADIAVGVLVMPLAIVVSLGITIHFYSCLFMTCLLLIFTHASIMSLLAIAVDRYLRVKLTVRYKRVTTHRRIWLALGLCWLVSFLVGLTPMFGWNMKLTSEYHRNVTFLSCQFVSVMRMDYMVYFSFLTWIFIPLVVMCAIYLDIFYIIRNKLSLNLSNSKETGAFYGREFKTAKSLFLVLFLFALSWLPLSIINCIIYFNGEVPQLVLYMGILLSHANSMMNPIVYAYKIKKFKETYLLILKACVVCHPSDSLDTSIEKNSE
The experiment is described as follows: Displacement of [3H]-HEMADO from human A3 receptor expressed in CHO cell membrane by radioligand binding assay. It is filed as cell membranes. The method, boiled down: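 Membranes from CHO cells with human receptor: low-speed spin at 1,000 x g, then crude membranes pelleted at 100,000 x g. Resuspended in 50 mM Tris/HCl, 10 mM MgCl2, 1 mM EDTA, pH 8.25, stored at -80 °C. Radioligand at 1 nM; nonspecific binding with 100 µM R-PIA. Ki by SCTFIT, mean of 3-6 replicates.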
Background: Displacement assays read how much labelled ligand stays bound in the presence of the test substance.

The next experiment addresses T2, Adenosine receptor A1 (Homo sapiens, UniProt P30542).
T2 sequence (P30542 whole entry): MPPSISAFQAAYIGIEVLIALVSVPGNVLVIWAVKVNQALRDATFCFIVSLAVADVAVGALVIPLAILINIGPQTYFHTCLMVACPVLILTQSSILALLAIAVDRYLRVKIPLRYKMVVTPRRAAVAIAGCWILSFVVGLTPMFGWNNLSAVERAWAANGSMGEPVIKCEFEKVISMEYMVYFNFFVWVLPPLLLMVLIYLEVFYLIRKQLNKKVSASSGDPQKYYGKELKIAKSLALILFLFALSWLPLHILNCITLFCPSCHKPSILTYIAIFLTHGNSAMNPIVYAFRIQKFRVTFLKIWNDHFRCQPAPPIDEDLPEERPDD
The experiment is described as follows: Displacement of [3H]CCPA from human A1 receptor expressed in CHO cell membrane by radioligand binding assay. In kind it is cell membranes. The method, boiled down: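 CHO membranes prepared by 1,000 x g clearing, then 100,000 x g sedimentation, resuspended in 50 mM Tris/HCl pH 7.4 and kept at -80 °C. Labelled with 1 nM radioligand; nonspecific binding with theophylline (1 mM). Ki values from SCTFIT, mean of 3-6 replicates.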

For a further experiment, the target named is Adenosine receptor A2a (Homo sapiens, UniProt P29274). The experiment is described as follows: Displacement of [3H]-NECA from human A2A receptor expressed in CHO cell membrane by radioligand binding assay. It is filed as cell membranes. The method, boiled down:
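Crude membrane fraction from transfected CHO cells, obtained by 1,000 x g then 100,000 x g centrifugation, in 50 mM Tris/HCl pH 7.4, stored at -80 °C. Radioligand at 10 nM; 100 µM R-PIA defined nonspecific binding. Ki computed with SCTFIT, mean of 3-6 replicates.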

Another experiment concerns the target T3, Adenosine receptor A2b (Homo sapiens, UniProt P29275).
T3 sequence (P29275 whole entry): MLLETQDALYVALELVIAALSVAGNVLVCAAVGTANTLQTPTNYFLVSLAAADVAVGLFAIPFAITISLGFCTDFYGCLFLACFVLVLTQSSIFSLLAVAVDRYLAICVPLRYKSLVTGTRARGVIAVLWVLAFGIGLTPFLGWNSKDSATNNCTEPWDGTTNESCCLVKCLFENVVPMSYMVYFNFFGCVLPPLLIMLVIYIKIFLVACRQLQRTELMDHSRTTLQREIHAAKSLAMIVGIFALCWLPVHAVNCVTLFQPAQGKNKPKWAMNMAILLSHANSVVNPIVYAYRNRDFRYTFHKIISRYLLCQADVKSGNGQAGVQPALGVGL
The experiment is described as follows: Antagonist activity at human A2B receptor expressed in CHO cell membrane assessed as reduction in NECA-stimulated adenylyl cyclase activity in presence of [alpha32P]ATP. In kind it is functional, cell membranes.

pIC50, pKi: −log10 of the molar value. Where only a bound is given, the exact number is not on record here.

Chain of Adenosine receptor A2a (P29274 whole entry): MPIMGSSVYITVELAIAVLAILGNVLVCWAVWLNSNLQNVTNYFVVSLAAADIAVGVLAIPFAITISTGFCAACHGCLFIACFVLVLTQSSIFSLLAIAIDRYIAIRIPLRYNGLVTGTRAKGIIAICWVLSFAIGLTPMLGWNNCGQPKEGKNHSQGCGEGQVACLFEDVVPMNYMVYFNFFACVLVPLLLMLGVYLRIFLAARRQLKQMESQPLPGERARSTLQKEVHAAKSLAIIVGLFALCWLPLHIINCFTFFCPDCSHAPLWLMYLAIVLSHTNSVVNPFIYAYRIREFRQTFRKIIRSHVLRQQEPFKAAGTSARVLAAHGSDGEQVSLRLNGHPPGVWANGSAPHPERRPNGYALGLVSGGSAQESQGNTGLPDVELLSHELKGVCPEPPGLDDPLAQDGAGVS

By pKi is commonly meant the Ki on a negative log10 scale, so that one unit is a factor of ten. The pIC50 is the IC50 on a negative log10 scale, so that one unit is a factor of ten. On to `CCOC(=O)[C@H](Cc1ccc(O)cc1)Nc1nc2nn(C)cc2c2nc(-c3ccco3)nn12`, for which the negative-log Ki (pKi) was 7.61 at Adenosine receptor A3, 6.21 on Adenosine receptor A1 and 5.89 at Adenosine receptor A2a. Besides, the pIC50 at Adenosine receptor A2b was less than 5.00.

Regarding `CCOC(=O)C(Nc1nc2nn(C)cc2c2nc(-c3ccco3)nn12)C(O)c1ccccc1` (racemic), the values for the pKi on Adenosine receptor A3, at Adenosine receptor A1 and on Adenosine receptor A2a were 7.33, 6.05 and 6.42, respectively. The pIC50 at Adenosine receptor A2b was less than 5.00.

In the case of `CCOC(=O)C(CO)Nc1nc2nn(C)cc2c2nc(-c3ccco3)nn12` (racemic), the pKi at Adenosine receptor A3 was 7.77; on Adenosine receptor A1 it was 6.51; at Adenosine receptor A2a, 6.46.

Turning to `CCOC(=O)CCCNc1nc2nn(C)cc2c2nc(-c3ccco3)nn12`, the pKi at Adenosine receptor A3 was 6.97; on Adenosine receptor A1, 6.05; at Adenosine receptor A2a, 6.64. In addition, the negative-log IC50 (pIC50) on Adenosine receptor A2b was less than 5.00.

Turning to `CCOC(=O)C[C@H](Nc1nc2nn(C)cc2c2nc(-c3ccco3)nn12)C(=O)OCC`, the pKi at Adenosine receptor A3 is 7.79; at Adenosine receptor A1, 6.26; at Adenosine receptor A2a, 6.35. Also, at Adenosine receptor A2b, the pIC50 is less than 5.00.

In the case of `CCOC(=O)[C@H](Cc1ccccc1)Nc1nc2nn(C)cc2c2nc(-c3ccco3)nn12`, the negative logarithm of the Ki (pKi) on Adenosine receptor A3 is 7.30; on Adenosine receptor A1, 5.74; at Adenosine receptor A2a, 5.89. In addition, the pIC50 on Adenosine receptor A2b was less than 5.00.

Regarding `CCOC(=O)C(Nc1nc2nn(C)cc2c2nc(-c3ccco3)nn12)c1ccccc1` (racemic), the results for the pKi on Adenosine receptor A3, on Adenosine receptor A1 and at Adenosine receptor A2a were 9.51, 6.76 and 6.07, respectively. Also, the pIC50 at Adenosine receptor A2b is less than 5.00.

For the molecule `CCOC(=O)C(CC(C)C)Nc1nc2nn(C)cc2c2nc(-c3ccco3)nn12` (racemic), the results for the pKi at Adenosine receptor A3, at Adenosine receptor A1 and at Adenosine receptor A2a were 9.30, 6.49 and 6.40, respectively. On Adenosine receptor A2b, the pIC50 was less than 5.00.

For `CCOC(=O)C(Nc1nc2nn(C)cc2c2nc(-c3ccco3)nn12)C(C)C` (racemic), the negative-log Ki (pKi) at Adenosine receptor A3 is 8.76; on Adenosine receptor A1, 6.23; on Adenosine receptor A2a, 5.90. Moreover, on Adenosine receptor A2b, the pIC50 is less than 5.00.

As for `CCOC(=O)CC[C@H](Nc1nc2nn(C)cc2c2nc(-c3ccco3)nn12)C(=O)OCC`, the negative logarithm of the Ki (pKi) was 8.12 on Adenosine receptor A3, 6.04 at Adenosine receptor A1 and 5.57 at Adenosine receptor A2a. Besides, the negative logarithm of the IC50 (pIC50) on Adenosine receptor A2b is less than 5.00.

For the molecule `CCCCC(Nc1nc2nn(C)cc2c2nc(-c3ccco3)nn12)C(=O)OCC` (racemic), the results for the pKi on Adenosine receptor A3, on Adenosine receptor A1 and on Adenosine receptor A2a were 8.97, 6.41 and 6.26, respectively. For the same molecule, the negative logarithm of the IC50 (pIC50) at Adenosine receptor A2b was less than 5.00.

In the case of `CCOC(=O)[C@@H](Cc1c[nH]c2ccccc12)Nc1nc2nn(C)cc2c2nc(-c3ccco3)nn12`, the pKi at Adenosine receptor A3 is 7.22; on Adenosine receptor A1, 5.80; at Adenosine receptor A2a it was 6.05.

On to `CCOC(=O)C(C)Nc1nc2nn(C)cc2c2nc(-c3ccco3)nn12` (racemic), for which the negative-log Ki (pKi) is 7.81 on Adenosine receptor A3, 5.66 at Adenosine receptor A1 and 6.09 at Adenosine receptor A2a. Moreover, on Adenosine receptor A2b, the pIC50 was less than 5.00.

For `COC(=O)[C@@H]1CCCN1c1nc2nn(C)cc2c2nc(-c3ccco3)nn12`, the negative-log Ki (pKi) was 6.95 at Adenosine receptor A3, 5.64 at Adenosine receptor A1 and 6.37 on Adenosine receptor A2a. Moreover, the negative logarithm of the IC50 (pIC50) at Adenosine receptor A2b was less than 5.00.
